The values that follow come from ChEMBL document CHEMBL3351539, “"On water" expedient synthesis of 3-indolyl-3-hydroxy oxindole derivatives and their anticancer activity in vitro” (Eur J Med Chem, 2014).

A short description of assay [1]: Cytotoxicity against human U937 cells assessed as growth inhibition after 24 hrs by MTT assay. To be noted: U-937, 24 h.
For assay [2], the system named is A549. Kind of assay: Cytotoxicity against human A549 cells assessed as growth inhibition after 24 hrs by MTT assay. To be noted: A549, 24 h. (Tetrazolium dyes change colour on reduction, which living cells bring about.)
For assay [3], the system named is THP-1. Nature of the assay: Cytotoxicity against human THP1 cells assessed as growth inhibition after 24 hrs by MTT assay. To be noted: THP-1, 24 h.
Assay [4] concerns U-937. Nature of the assay: Cytotoxicity against human U937 cells assessed as formation of apoptotic bodies at IC50 by light microscopy. It counts as functional, cell-based. In a few lines:
(§1)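 U937 cells were exposed to one concentration per derivative and examined by light microscopy at 400X against untreated controls with intact cells. Cells were scored for shrinkage in cell size, nuclear condensation and formation of apoptotic bodies.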

Assay [5] has as its system U-937. Kind of assay: Cytotoxicity against human U937 cells assessed as nuclear condensation at IC50 by light microscopy. Type of assay: functional, cell-based. In a few lines: as §1
The subject of assay [6] is MCF7. Nature of the assay: Ratio of etoposide IC50 to compound IC50 for human MCF7 cells assessed as growth inhibition after 24 hrs by MTT assay.
Assay [7] deals with U-937. Nature of the assay: Cytotoxicity against human U937 cells assessed as shrinkage in cell size at IC50 by light microscopy. It counts as functional, cell-based. In a few lines:
as §1

Assay [8] relates to MCF7. Kind of assay: Cytotoxicity against human MCF7 cells assessed as growth inhibition after 24 hrs by MTT assay. Particulars: MCF7, 24 h.
Assay [9] relates to U-937. Nature of the assay: Ratio of etoposide IC50 to compound IC50 for human U937 cells assessed as growth inhibition after 24 hrs by MTT assay.

Converted amounts (≈) assume the structure as drawn. The source made the active and inactive calls. No cut-off for these calls is given here.

In general, IC50 refers to the concentration needed to halve the response being measured. Take `Cc1ccc2[nH]cc(C3(O)C(=O)Nc4ccc(F)cc43)c2c1` (centres undefined): the IC50 in assay [1] was determined as 35.5 µg/mL (≈ 120 µM).

In the case of `COc1ccc2[nH]cc(C3(O)C(=O)Nc4ccc(Cl)cc43)c2c1` (centres undefined), in assay [1], the IC50 was found to be 39.8 µg/mL (≈ 121 µM).

With `O=C1Nc2ccc(I)cc2C1(O)c1c[nH]c2ccccc12` (centres undefined), in assay [1], the IC50 is 21.6 µg/mL (≈ 55.3 µM).

As to `O=C1N(Cc2ccccc2)c2ccccc2C1(O)c1c[nH]c2ccccc12` (centres undefined), the IC50 stood at 22.8 µg/mL (≈ 64.2 µM) in [2], 64.5 µg/mL (≈ 182 µM) in assay [3] and 43 µg/mL (≈ 121 µM) in assay [1].

For `O=C1N(Cc2ccccc2)c2ccc(Cl)cc2C1(O)c1c[nH]c2ccc(Br)cc12` (centres undefined), the IC50 came to 13.3 µg/mL (≈ 28.5 µM) in assay [2], 7.12 µg/mL (≈ 15.2 µM) in assay [3], 8.02 µg/mL (≈ 17.1 µM) in assay [1] and 8.64 µg/mL (≈ 18.5 µM) in assay [8]. For the same compound, the result in assay [4], in [5] and in [7] was Active. Besides, in assay [6], the “Ratio IC50” value is listed as 1.

As for `O=C1Nc2ccc(I)cc2C1(O)c1c[nH]c2ccc(F)cc12` (centres undefined), the values for the IC50 in assay [2] and in assay [3] were 43.7 µg/mL (≈ 107 µM) and 62.4 µg/mL (≈ 153 µM), respectively.

With `O=C1Nc2c(Cl)cccc2C1(O)c1c[nH]c2ccccc12` (centres undefined), in [3], the IC50 amounted to 86.1 µg/mL (≈ 288 µM).

In the case of `O=C1N(Cc2ccccc2Br)c2ccccc2C1(O)c1c[nH]c2ccc(Br)cc12` (centres undefined), the IC50 in assay [2] is 29.8 µg/mL (≈ 58.1 µM); in assay [3], 6.93 µg/mL (≈ 13.5 µM); in assay [1], 14.9 µg/mL (≈ 29.1 µM); in assay [8], 24.7 µg/mL (≈ 48.3 µM).

Consider `Cc1ccc2[nH]cc(C3(O)C(=O)Nc4ccc(I)cc43)c2c1` (centres undefined), for which the IC50 in assay [2] came to 25.2 µg/mL (≈ 62.3 µM); in assay [3] it was 87.1 µg/mL (≈ 216 µM); in assay [1], 23.1 µg/mL (≈ 57.3 µM); in assay [8] it was 84.5 µg/mL (≈ 209 µM).

Turning to `CN1C(=O)C(O)(c2c[nH]c3ccccc23)c2ccccc21` (centres undefined), in assay [8], the IC50 is 49 µg/mL (≈ 176 µM).

Take `O=C1N(Cc2ccc(Br)cc2)c2ccc(Cl)cc2C1(O)c1c[nH]c2ccc(Br)cc12` (centres undefined): the 50% inhibitory concentration (IC50) is 18.4 µg/mL (≈ 33.6 µM) in [2], 6.06 µg/mL (≈ 11.1 µM) in [3], 12.2 µg/mL (≈ 22.2 µM) in assay [1] and 20.4 µg/mL (≈ 37.3 µM) in [8].

With `COc1ccc2[nH]cc(C3(O)C(=O)N(Cc4ccccc4Cl)c4ccccc43)c2c1` (centres undefined), the half-maximal inhibitory concentration (IC50) was 33.1 µg/mL (≈ 79 µM) in [2], 5.6 µg/mL (≈ 13.4 µM) in [3], 7.6 µg/mL (≈ 18.1 µM) in assay [1] and 13.4 µg/mL (≈ 32.1 µM) in assay [8]. For the same compound, the “Ratio IC50” value in assay [6] worked out at 1.

For the compound `O=C1Nc2ccc(Br)cc2C1(O)c1c[nH]c2ccc(Br)cc12` (centres undefined), the IC50 in [2] was determined as 25.1 µg/mL (≈ 59.5 µM); in [3] it was 86.1 µg/mL (≈ 204 µM); in [1], 43.3 µg/mL (≈ 103 µM); in [8] it was 68.7 µg/mL (≈ 163 µM).

Consider `O=C1Nc2ccc(OC(F)(F)F)cc2C1(O)c1c[nH]c2ccc(Br)cc12` (centres undefined), for which the IC50 in assay [2] is 13 µg/mL (≈ 30.4 µM); in assay [8] it was 5.47 µg/mL (≈ 12.8 µM). For the same compound, the “Ratio IC50” value in assay [6] stood at 1.

`O=C1Nc2ccc(Cl)cc2C1(O)c1c[nH]c2ccc(Br)cc12` (centres undefined): the IC50 in assay [2] was 19.8 µg/mL (≈ 52.5 µM); in assay [3], 98.5 µg/mL (≈ 261 µM); in assay [1], 25.3 µg/mL (≈ 67 µM); in assay [8], 95.5 µg/mL (≈ 253 µM).

In the case of `O=C1Nc2ccc(F)cc2C1(O)c1c[nH]c2ccccc12` (centres undefined), in assay [1], the half-maximal inhibitory concentration (IC50) was 43.7 µg/mL (≈ 155 µM).

With `O=C1N(Cc2ccccc2Cl)c2ccc(Cl)cc2C1(O)c1c[nH]c2ccccc12` (centres undefined), the IC50 in [2] came to 15.8 µg/mL (≈ 37.2 µM); in assay [3], 7.01 µg/mL (≈ 16.6 µM); in [1] it was 4.89 µg/mL (≈ 11.6 µM); in assay [8], 20.6 µg/mL (≈ 48.7 µM). Further, the “Ratio IC50” value in assay [9] was determined as 0.5.

As to `COc1ccc2[nH]cc(C3(O)C(=O)N(Cc4ccccc4Cl)c4ccc(Cl)cc43)c2c1` (centres undefined), the half-inhibitory concentration (IC50) is 14.1 µg/mL (≈ 31.1 µM) in assay [2], 4.27 µg/mL (≈ 9.42 µM) in assay [3], 6.07 µg/mL (≈ 13.4 µM) in assay [1] and 10.8 µg/mL (≈ 23.9 µM) in [8]. In addition, the outcome in assay [4], in [5] and in [7] was Active. Further, the “Ratio IC50” value is 1 in assay [6] and 0.5 in [9].

Consider `COc1ccc2[nH]cc(C3(O)C(=O)Nc4ccc(I)cc43)c2c1` (centres undefined), for which, in assay [3], the IC50 came out at 69.2 µg/mL (≈ 165 µM).

For `O=C1Nc2ccc(Cl)cc2C1(O)c1c[nH]c2ccccc12` (centres undefined), the IC50 in assay [1] was 19.8 µg/mL (≈ 66.3 µM).

`O=C1Nc2ccc(Br)cc2C1(O)c1c[nH]c2ccccc12` (centres undefined): the IC50 came to 72.5 µg/mL (≈ 211 µM) in [2] and 19.3 µg/mL (≈ 56.2 µM) in [1].

In the case of `O=C1N(Cc2ccccc2)c2ccccc2C1(O)c1c[nH]c2ccc(Br)cc12` (centres undefined), the half-inhibitory concentration (IC50) was found to be 25.1 µg/mL (≈ 57.9 µM) in assay [2], 14.2 µg/mL (≈ 32.7 µM) in assay [3], 17.1 µg/mL (≈ 39.4 µM) in assay [1] and 31.2 µg/mL (≈ 72.1 µM) in assay [8].

As for `O=C1N(Cc2ccccc2Cl)c2ccccc2C1(O)c1c[nH]c2ccc(Br)cc12` (centres undefined), the IC50 was determined as 16.2 µg/mL (≈ 34.5 µM) in assay [2], 7.37 µg/mL (≈ 15.8 µM) in assay [3], 7.16 µg/mL (≈ 15.3 µM) in assay [1] and 22.3 µg/mL (≈ 47.7 µM) in assay [8].

On to `O=C1N(Cc2ccccc2Cl)c2ccc(Cl)cc2C1(O)c1c[nH]c2ccc(Br)cc12` (centres undefined), for which the IC50 was determined as 16.5 µg/mL (≈ 32.9 µM) in assay [2], 6.12 µg/mL (≈ 12.2 µM) in [3], 5.31 µg/mL (≈ 10.6 µM) in assay [1] and 21.3 µg/mL (≈ 42.3 µM) in assay [8]. Also, in assay [9], the “Ratio IC50” value is on record as 0.5.

`COc1cc([C@@H]2c3cc4c(cc3[C@@H](O[C@@H]3O[C@@H]5CO[C@@H](C)O[C@H]5[C@H](O)[C@H]3O)[C@H]3COC(=O)[C@H]23)OCO4)cc(OC)c1O` [ETOPOSIDE]: the IC50 in assay [2] amounted to 10.7 µg/mL (≈ 18.2 µM); in [1] it was 6.14 µg/mL (≈ 10.4 µM); in assay [8] it was 17.8 µg/mL (≈ 30.2 µM).

Regarding `O=C1Nc2ccc(F)cc2C1(O)c1c[nH]c2ccc(Br)cc12` (centres undefined), the IC50 in [3] is 76 µg/mL (≈ 210 µM).

Take `O=C1N(Cc2ccccc2)c2ccc(Cl)cc2C1(O)c1c[nH]c2ccccc12` (centres undefined): the IC50 in assay [2] was determined as 18.3 µg/mL (≈ 47.1 µM); in assay [3], 5.03 µg/mL (≈ 12.9 µM); in assay [1], 4.33 µg/mL (≈ 11.1 µM); in assay [8], 24 µg/mL (≈ 61.8 µM). Besides, the result in assay [4], in [5] and in assay [7] was Active. In assay [9], the “Ratio IC50” value came out at 0.5.

For the compound `O=C1N(Cc2ccccc2Cl)c2ccccc2C1(O)c1c[nH]c2ccccc12` (centres undefined), the IC50 was found to be 28.1 µg/mL (≈ 72.4 µM) in assay [2], 6.97 µg/mL (≈ 17.9 µM) in assay [3], 15 µg/mL (≈ 38.5 µM) in assay [1] and 39.3 µg/mL (≈ 101 µM) in assay [8].

With `COc1ccc2[nH]cc(C3(O)C(=O)Nc4ccc(F)cc43)c2c1` (centres undefined), the concentration for half-maximal inhibition (IC50) in assay [1] came out at 55.9 µg/mL (≈ 179 µM).

For `Cc1ccc2c(c1)C(O)(c1c[nH]c3ccccc13)C(=O)N2` (centres undefined), the IC50 in assay [1] amounted to 83.4 µg/mL (≈ 300 µM).

Turning to `O=C1Nc2ccc(OC(F)(F)F)cc2C1(O)c1c[nH]c2ccccc12` (centres undefined), the IC50 in assay [3] came to 13.7 µg/mL (≈ 39.4 µM); in [1] it was 16.8 µg/mL (≈ 48.2 µM); in assay [8], 71.5 µg/mL (≈ 205 µM).
